Source: PubChem (several laboratories)
In the library only some 3.1% were active in any assay of this set; here they are far more common.
IMP-1 inhibitor: inhibitors of Pseudomonas aeruginosa IMP-1 metallo-beta-lactamase | 290,000 compounds, 0.45% hits | purified IMP-1, nitrocefin hydrolysis, epi-absorbance fluorescence | inhibition, % at 5.6 µM | AID 1556;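 active means inhibition above the mean plus 3 SD of all compounds in the same screening run, cut at about 4.5% in these data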;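 further: 0% = IMP-1 with DMSO and 100% = DMSO wells lacking enzyme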
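System: purified recombinant IMP-1 beta-lactamase. Medium: Zinc- and detergent-supplemented HEPES buffer, pH 7.1. Compound: one 5.6 µM dose […]. Schedule: 15 min preincubation plus 25 min reaction at 25 °C. Technique: Epi-absorbance fluorescence, 480 nm excitation, 530 nm emission.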
HCV core dimer: HCV core protein dimerization inhibition | 300,000 compounds, 0.33% hits | inhibition, % at 5 µM | AID 1899 | TR-FRET GST/Flag-core106 dimerization, 1536-well;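 active means inhibition above the mean of all tested compounds plus 3 SD, set per screening campaign, cut at about 45% in these data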
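System – GST-tagged and Flag-tagged HCV core protein residues 1-106 · Repeats – one well for each compound · Technique – TR-FRET 671 and 617 nm emission · Doses – one concentration, 5 µM, in 0.5% DMSO · Times – 4 h, 22.5 °C incubation · Also added – Eu donor and XL665 acceptor anti-tag antibodies · Measure – percent inhibition of core106 dimerization signal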
VIM-2 inhibitor: blocks Pseudomonas aeruginosa VIM-2 metallo-beta-lactamase | purified VIM-2, nitrocefin hydrolysis, epi-absorbance fluorescence | inhibition, % at 5.6 µM | 290,000 compounds, 0.89% hits | AID 1527;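 active means inhibition above the mean of all tested compounds plus 3 SD, cutoff set per screening run, cut at about 7.5% in these data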;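 further: red hydrolysis product quenches plate fluorescence so inhibitors raise well fluorescence; 0% = enzyme with DMSO and 100% = DMSO without enzyme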
PHOSPHO1 inh: inhibitors of human PHOSPHO1 phosphatase | Q8TCT1 | recombinant PHOSPHO1, absorbance phosphatase assay | inhibition, % at 13.3 µM | 290,000 compounds, 1.1% hits | AID 1565; in the data active means inhibition above about 60%
Target sequence (Q8TCT1 whole entry, looked up): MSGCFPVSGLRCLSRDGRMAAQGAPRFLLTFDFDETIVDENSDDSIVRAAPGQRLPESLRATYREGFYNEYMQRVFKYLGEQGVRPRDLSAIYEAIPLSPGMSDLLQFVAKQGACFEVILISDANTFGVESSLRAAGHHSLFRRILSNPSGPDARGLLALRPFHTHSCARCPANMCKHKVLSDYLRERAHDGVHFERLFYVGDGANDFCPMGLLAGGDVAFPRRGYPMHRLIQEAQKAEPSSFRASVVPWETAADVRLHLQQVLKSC
NS3 helicase inh: HCV NS3 helicase inhibition | 290,000 compounds, 0.56% hits | AID 1800 | inhibition, % at 10.9 µM | NS3 helicase DNA unwinding, Cy5 molecular beacon fluorescence;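 active means inhibition above the mean of all tested compounds plus 3 SD, set per campaign, cut at about 35% in these data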;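 further: 0% = DMSO wells and 100% = thioflavine S control wells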
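test system = hepatitis C virus NS3 helicase domain fragment enzyme | reagent = annealed dual-labelled DNA beacon duplex, ATP-started | times = 1 h at 25 °C | detection = Cy5 fluorescence, 0 and 60 min reads | read-out basis = percent inhibition from t60/t0 fluorescence ratio | control set = DMSO and thioflavine S | replication = one well per compound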
UBC9 SUMO inh: SUMOylation inhibition; P63279; HTRF SUMOylation assay, SAE1/SAE2 + UBC9, in vitro; inhibition, % at 35 µM; 290,000 compounds, 0.36% hits; in the data active means inhibition above about 50%, passing the limit was not always enough
Target sequence (P63279 whole entry, looked up): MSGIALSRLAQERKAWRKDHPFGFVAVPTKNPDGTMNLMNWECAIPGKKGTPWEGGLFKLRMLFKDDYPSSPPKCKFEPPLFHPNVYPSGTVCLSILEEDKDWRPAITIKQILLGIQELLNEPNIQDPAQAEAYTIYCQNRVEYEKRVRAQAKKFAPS
Numbers without * were called inactive; nt = not tested or not shown.

SMILES	IMP-1 inhibitor	HCV core dimer	VIM-2 inhibitor	PHOSPHO1 inh	NS3 helicase inh	UBC9 SUMO inh
CCOc1ccc(CN(C)CC(=O)NCc2ccccc2)cc1	0	4	1	33	5	-4
O=C(Cc1ccccc1)c1c[nH]c(C(=O)NCCCN2CCOCC2)c1	-3	-4	2	40	2	12
COCCn1nnnc1C(c1ccc(OC)c(OC)c1)N1CCN(C(=O)c2ccco2)CC1 (stereo unspecified)	-2	-10	-1	12	-5	22
Cc1sc2nc(COC(=O)CNC(=O)c3ccc(C(C)(C)C)cc3)[nH]c(=O)c2c1C	8.6*	16	-4	-12	-2	-15
COc1ccccc1Nc1nc(-c2sc(NC(=O)C(C)(C)C)nc2C)cs1	-3	-2	-2	67*	34	19
CCOc1cc2c(C#N)c(N3CCOCC3)nc(N)c2c(N)n1	nt	1	nt	-7	nt	97*
CCOc1cc(/C=N/Nc2nn3cnnc3c3ccccc23)ccc1O	-4	-4	5	24	4	2
Cc1cc(N2C(=O)C(O)=C(C(=O)c3cc4ccccc4o3)C2c2ccc(OC(C)C)cc2)no1 (stereo unspecified)	-2	-4	-3	16	11	-12
CCOc1cc(CNc2ccccc2SC)ccc1O	-2	0	-2	-36	-1	54
COc1ccc2cc3cc(C(=O)NCCCN4CCC(C)CC4)oc3nc2c1	0	-29	9.9*	26	-1	26
COC(=O)c1sc(-c2ccc(Cl)cc2)cc1N	-2	14	-4	29	-4	-3
O=C(NNc1nc2ccccc2s1)Nc1ccc(F)cc1	-2	2	-2	11	-7	1
COc1cccc(/C=N/Nc2nn3cnnc3c3ccccc23)c1	-4	-16	12*	14	2	25
CCc1ccc2c(c1)c1nc(C)sc1n2CC	1	-3	1	92*	-1	99
Nc1nonc1-n1nnc(C(=O)N/N=C/c2cc(Br)cs2)c1-c1ccccc1	-4	-5	-1	24	6	9
Cc1ccc(-c2n[nH]c(=O)c3ccccc23)cc1S(=O)(=O)N(C)C	1	3	5	44	0	-2
O=C(N/N=C1/CCSC1)c1cc(Br)ccc1O	-3	1	-2	44	21	6
Cc1cc(=O)oc2cc(OCC(=O)c3ccc4c(c3)NC(=O)CO4)ccc12	-2	63*	-2	36	2	31
O=c1c2cc(Cl)ccc2oc2nc3n(c(=O)c12)CCCS3	1	10	9.7*	30	13	22
C=CCOC(=O)C(=O)/C=C/c1coc2ccccc2c1=O	-1	8	8.3*	40	6	16
CCc1c(C)c(C#N)c2nc3ccccc3n2c1NCC1CCCO1 (stereo unspecified)	-1	0	7.8*	-7	-3	12
Cc1nn(-c2ccccc2)c(C)c1C(=O)OC/C(O)=C(\C#N)c1nc2ccccc2[nH]1	-5	67*	-2	23	-9	-5
CCS(=O)(=O)N1Cc2ccccc2CC1C(=O)Nc1nnc(SCc2c(Cl)cccc2Cl)s1 (stereo unspecified)	-5	21	-1	-4	-2	7
Cc1ccc(CSc2ncnc3c2cnn3-c2ccccc2)cc1	-3	0	-2	15	-4	4
Cc1cc(/C([O-])=C(/C(=S)Nc2ccc(F)cc2)[n+]2ccccc2)c(C)n1Cc1ccccc1Cl	-2	9	-2	-51	5	9
SMILES	IMP-1 inhibitor	HCV core dimer	VIM-2 inhibitor	PHOSPHO1 inh	NS3 helicase inh	UBC9 SUMO inh
O=C(NCc1ccc(F)cc1)c1ccc(CNc2c(N3CCOCC3)c(=O)c2=O)cc1	-3	-4	-1	61*	-16	9
O=C1c2ccccc2S(=O)(=O)N1CC1CC(c2ccccc2Cl)=NO1 (stereo unspecified)	-1	-2	-2	-15	-4	5
COc1ccc(CCn2c(=N)c(C(=O)NCCN3CCOCC3)cc3c(=O)n4ccccc4nc32)cc1OC	1	3	8.2*	16	6	16
O=C(O)c1ccc(CSc2n[nH]c(-c3ccco3)n2)cc1	-3	-14	3	-20	36*	47
Cc1c(Cl)c(-c2n[nH]c(=S)n2CC(C)C)nn1C	-3	-5	3	12	-1	1
CCSc1nc(N2CCOCC2)c2c(c1C#N)CC(C)(C)N(C)C2	-2	0	-2	21	3	21
Oc1c(C(c2ccccc2)N2CCCCC2)sc2ncnn12 (stereo unspecified)	-2	-3	-1	-5	0	3
CN(c1nc(-c2ccc(Br)cc2)cs1)C1CCS(=O)(=O)C1 (stereo unspecified)	-3	3	0	36	-1	9
CCCCN(C)C1=Nc2cccc3cccc1c23	-1	-7	-1	63*	-2	20
Nc1nc(CSc2nc3ccccc3[nH]2)cs1	-4	3	-6	97*	6	18
Cc1nc2ccc(NC(=O)NCc3ccco3)cc2s1	-1	-1	-1	17	4	67*
C=CCn1c(Cc2c[nH]c3ccccc23)n[nH]c1=S	-5	0	-5	95*	-7	23
CC1(C)Cc2c(C#N)c(N3CCN(C(=O)c4ccco4)CC3)nc(-c3ccco3)c2CS1	-2	72*	-4	-3	23	30
NC(=O)CC(NC(=O)Cc1ccc(Br)cc1)c1ccc(NCCc2ccccc2F)c([N+](=O)[O-])c1 (stereo unspecified)	nt	8	nt	25	nt	63*
Cc1oc(-c2cccs2)nc1CN1CCN(Cc2ccc(F)c(F)c2)C(CCO)C1 (stereo unspecified)	-1	-3	-3	31	-15	-2
Cc1ccc(C)c(N2CCN(S(=O)(=O)c3ccc4[nH]c(=O)ccc4c3)CC2)c1	0	46*	-2	15	-6	20
CCCc1nnc(SCC(=O)Nc2ccc(NC(C)=O)cc2)n1-n1cccc1	nt	2	nt	nt	nt	nt
Cc1ccc(NC(=S)Nc2cccc3cnccc23)cc1	0	0	4	52	14	100*
O=C(CSc1nc(-c2ccc(F)cc2)cs1)NC(=O)NCc1ccco1	-2	43	-4	79*	13	11
Cc1cc(C)n2nc(SC(C)C(=O)NCc3ccco3)nc2n1 (stereo unspecified)	-2	-8	-4	64*	12	29
O=C(CCc1nnc2ccc(NCc3ccccc3)nn12)NC1CCCCC1	-4	-5	-2	6	6	9
